Results: ChEMBL document CHEMBL4390639, “Design, Synthesis, and Biological Evaluation of Novel Allosteric Protein Disulfide Isomerase Inhibitors” (J Med Chem, 2019)
Calls of active or inactive are those of the source. The rule behind the calls is not given here.

Key:
U-87 MG [1] = experiment: Down regulation of cleaved MMP2 expression in human U87MG cells at 10 uM measured after 24 hrs by Western blot analysis; type: functional, cell-based; conditions: U-87MG ATCC
U-87 MG [2] = experiment: Down regulation of AC007848.1 gene expression in human U87MG cells at 16 uM incubated for 4 hrs followed by bromouridine addition during last 30 mins of incubation by TRIzol-reagent based Bru-Seq analysis relative to control; type: functional, U-87MG ATCC
U-87 MG [3] = experiment: Up regulation of VEGFD gene expression in human U87MG cells at 16 uM incubated for 4 hrs followed by bromouridine addition during last 30 mins of incubation by TRIzol-reagent based Bru-Seq analysis relative to control; type: functional, U-87MG ATCC
U-87 MG [4] = experiment: Down regulation of CYP1B1 gene expression in human U87MG cells at 16 uM incubated for 4 hrs followed by bromouridine addition during last 30 mins of incubation by TRIzol-reagent based Bru-Seq analysis relative to control; type: functional, U-87MG ATCC
U-87 MG [5] = experiment: Up regulation of KCNE4 gene expression in human U87MG cells at 16 uM incubated for 4 hrs followed by bromouridine addition during last 30 mins of incubation by TRIzol-reagent based Bru-Seq analysis relative to control; type: functional, U-87MG ATCC
Summary of the method: (§1)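 U87MG cells exposed to compound or DMSO vehicle for 4 h, with 2 mM bromouridine added for the final 30 min. Total RNA isolated with TRIzol; Bru-labelled nascent RNA captured on anti-BrdU antibody-conjugated magnetic beads and sequenced. Transcript abundance expressed as RPKM relative to DMSO. Experiment performed once.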

U-87 MG [6] = experiment: Up regulation of AC087672.3 gene expression in human U87MG cells at 16 uM incubated for 4 hrs followed by bromouridine addition during last 30 mins of incubation by TRIzol-reagent based Bru-Seq analysis relative to control; type: functional, U-87MG ATCC; summary of the method: as §1
U-87 MG [7] = experiment: Down regulation of IL1B gene expression in human U87MG cells at 16 uM incubated for 4 hrs followed by bromouridine addition during last 30 mins of incubation by TRIzol-reagent based Bru-Seq analysis relative to control; type: functional, U-87MG ATCC; summary of the method: as §1
U-87 MG [8] = experiment: Up regulation of AC005324.3 gene expression in human U87MG cells at 16 uM incubated for 4 hrs followed by bromouridine addition during last 30 mins of incubation by TRIzol-reagent based Bru-Seq analysis relative to control; type: functional, U-87MG ATCC; summary of the method: as §1
U-87 MG [9] = experiment: Down regulation of CTGF gene expression in human U87MG cells at 16 uM incubated for 4 hrs followed by bromouridine addition during last 30 mins of incubation by TRIzol-reagent based Bru-Seq analysis relative to control; type: functional, U-87MG ATCC
U-87 MG [10] = experiment: Up regulation of AKR1C1 gene expression in human U87MG cells at 16 uM incubated for 4 hrs followed by bromouridine addition during last 30 mins of incubation by TRIzol-reagent based Bru-Seq analysis relative to control; type: functional, U-87MG ATCC; summary of the method: as §1
U-87 MG [11] = experiment: Down regulation of CTHRC1 gene expression in human U87MG cells at 16 uM incubated for 4 hrs followed by bromouridine addition during last 30 mins of incubation by TRIzol-reagent based Bru-Seq analysis relative to control; type: functional, U-87MG ATCC; summary of the method: as §1
U-87 MG [12] = experiment: Down regulation of LRRN3 gene expression in human U87MG cells at 16 uM incubated for 4 hrs followed by bromouridine addition during last 30 mins of incubation by TRIzol-reagent based Bru-Seq analysis relative to control; type: functional, U-87MG ATCC; summary of the method: as §1
U-87 MG [13] = experiment: Up regulation of HMOX1 gene expression in human U87MG cells at 16 uM incubated for 4 hrs followed by bromouridine addition during last 30 mins of incubation by TRIzol-reagent based Bru-Seq analysis relative to control; type: functional, U-87MG ATCC; summary of the method: as §1
U-87 MG [14] = experiment: Down regulation of AC022601.1 gene expression in human U87MG cells at 16 uM incubated for 4 hrs followed by bromouridine addition during last 30 mins of incubation by TRIzol-reagent based Bru-Seq analysis relative to control; type: functional, U-87MG ATCC
U-87 MG [15] = experiment: Down regulation of HLA-DQB1 gene expression in human U87MG cells at 10 uM incubated for 4 hrs followed by bromouridine addition during last 30 mins of incubation by TRIzol-reagent based Bru-Seq analysis relative to control; type: functional, U-87MG ATCC
U-87 MG [16] = experiment: Up regulation of ALOXE3 gene expression in human U87MG cells at 10 uM incubated for 4 hrs followed by bromouridine addition during last 30 mins of incubation by TRIzol-reagent based Bru-Seq analysis relative to control; type: functional, U-87MG ATCC; summary of the method: as §1
U-87 MG [17] = experiment: Up regulation of MMP1 gene expression in human U87MG cells at 10 uM incubated for 4 hrs followed by bromouridine addition during last 30 mins of incubation by TRIzol-reagent based Bru-Seq analysis relative to control; type: functional, U-87MG ATCC; summary of the method: as §1
U-87 MG [18] = experiment: Down regulation of NFIA gene expression in human U87MG cells at 10 uM incubated for 4 hrs followed by bromouridine addition during last 30 mins of incubation by TRIzol-reagent based Bru-Seq analysis relative to control; type: functional, U-87MG ATCC
Summary of the method: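 Nascent transcription (Bru-seq) in U87MG cells: treatment at 10 μM for 4 h, with 2 mM bromouridine added for the final 30 min. Total RNA isolated with TRIzol; Bru-labelled RNA captured using anti-BrdU antibody on magnetic beads, then sequenced. Transcript traces reported as RPKM compared with DMSO-treated cells. Single experiment.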

U-87 MG [19] = experiment: Down regulation of BARD1 gene expression in human U87MG cells at 10 uM incubated for 4 hrs followed by bromouridine addition during last 30 mins of incubation by TRIzol-reagent based Bru-Seq analysis relative to control; type: functional, U-87MG ATCC
U-87 MG [20] = experiment: Up regulation of HSPH1 gene expression in human U87MG cells at 10 uM incubated for 4 hrs followed by bromouridine addition during last 30 mins of incubation by TRIzol-reagent based Bru-Seq analysis relative to control; type: functional, U-87MG ATCC; summary of the method: as §1
U-87 MG [21] = experiment: Up regulation of INHBA gene expression in human U87MG cells at 10 uM incubated for 4 hrs followed by bromouridine addition during last 30 mins of incubation by TRIzol-reagent based Bru-Seq analysis relative to control; type: functional, U-87MG ATCC; summary of the method: as §1
U-87 MG [22] = experiment: Down regulation of DUT gene expression in human U87MG cells at 10 uM incubated for 4 hrs followed by bromouridine addition during last 30 mins of incubation by TRIzol-reagent based Bru-Seq analysis relative to control; type: functional, U-87MG ATCC
U-87 MG [23] = experiment: Up regulation of HSPA4L gene expression in human U87MG cells at 10 uM incubated for 4 hrs followed by bromouridine addition during last 30 mins of incubation by TRIzol-reagent based Bru-Seq analysis relative to control; type: functional, U-87MG ATCC; summary of the method: as §1
U-87 MG [24] = experiment: Down regulation of E2F1 gene expression in human U87MG cells at 10 uM incubated for 4 hrs followed by bromouridine addition during last 30 mins of incubation by TRIzol-reagent based Bru-Seq analysis; type: functional, cell-based; conditions: U-87MG ATCC
U-87 MG [25] = experiment: Up regulation of DEDD2 gene expression in human U87MG cells at 10 uM incubated for 4 hrs followed by bromouridine addition during last 30 mins of incubation by TRIzol-reagent based Bru-Seq analysis relative to control; type: functional, U-87MG ATCC; summary of the method: as §1
U-87 MG [26] = experiment: Cytotoxicity against human U87MG cells assessed as inhibition of cell proliferation at <IC50 treated for 24 hrs, measured after 10 days by colony formation assay relative to control

With O=C(/C=C/c1ccc(-c2cccnc2)cc1)c1cccc(O)c1 the Activity (U-87 MG [1]) was “Active”.
In the case of COC(=O)c1cccc(/C=C/C(=O)c2cccc(O)c2)c1, the “fold change (FC)” value (U-87 MG [2]) was 2.9, the “fold change (FC)” value (U-87 MG [3]) was 6.2 and the “fold change (FC)” value (U-87 MG [4]) was 2.8. The “fold change (FC)” value (U-87 MG [5]) was 5.1, the “fold change (FC)” value (U-87 MG [6]) was 3.8 and the “fold change (FC)” value (U-87 MG [7]) was 5.5. The “fold change (FC)” value (U-87 MG [8]) was 5.3, the “fold change (FC)” value (U-87 MG [9]) was 3.1 and the “fold change (FC)” value (U-87 MG [10]) was 8.1. For the same molecule, the “fold change (FC)” value (U-87 MG [11]) was 3.4, the “fold change (FC)” value (U-87 MG [12]) was 3.6 and the “fold change (FC)” value (U-87 MG [13]) was 21.6. The “fold change (FC)” value (U-87 MG [14]) was 2.7.
In the case of CCCCCN(CCCCC)S(=O)(=O)c1ccc(C(=O)/C=C/c2cccc(C#N)c2)cc1, the “fold change (FC)” value (U-87 MG [15]) was 2.9, the “fold change (FC)” value (U-87 MG [16]) was 17 and the “fold change (FC)” value (U-87 MG [17]) was 32.1. The “fold change (FC)” value (U-87 MG [18]) was 2.4, the “fold change (FC)” value (U-87 MG [19]) was 2.3 and the “fold change (FC)” value (U-87 MG [20]) was 20. The “fold change (FC)” value (U-87 MG [21]) was 27, the “fold change (FC)” value (U-87 MG [22]) was 2.3 and the “fold change (FC)” value (U-87 MG [23]) was 8.6. For the same molecule, the Activity (U-87 MG [24]) was “Active”, the “fold change (FC)” value (U-87 MG [25]) was 11 and the “inhibition (INH)” value (U-87 MG [26]) was >50%.
